Only some compounds are listed: those with a hit (about 3% of all), similar ones and a draw of the others.
RAM inhibit: inhibitors of the yeast RAM network. S. cerevisiae dse1pr::URA3 reporter, 5-FOA growth OD615, 2 d; analog-sensitive cbk1-as2 kinase mutant strain. inhibition, % at 50 µM. 190,000 tested, 1.8% active;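 active = inhibition above a set limit, 3 SD over mean compound inhibition, cut at about 8.4% in these data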;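 also: inhibition rescues growth on 5-FOA so higher OD means more RAM inhibition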
INS promoter inh: TRM-6 insulin promoter activity inhibition. AID 1273. TRM-6 cells, insulin promoter-eGFP reporter, imaging; reporter expression induced with tamoxifen. inhibition, % at 2 µM. 130,000 tested, 0.9% active;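 active = inhibition above the mean plus 3 SD, with well images judged a real hit on visual review, cut at about 60% in these data, passing the limit was not always enough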
Insulin prom up: MIN6 insulin promoter up-regulation. 190,000 tested, 0.3% active. MIN6 insulin promoter-GFP reporter, high-content imaging; hits give high values. z-score at 5 µM;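 active = z-score above 3 at 5 µM with at least 500 cells counted in the well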
Yeast growth inh: chemicals that inhibit yeast BB579 growth in restrictive medium (lifespan-shortening candidates) | S. cerevisiae BB579 growth, OD615, 48 h | inhibition, % at 10 µM | 140,000 tested, 0.51% active | AID 804;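 active = inhibition above a set limit, 3 SD over the mean compound inhibition, cut at about 44% in these data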
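Assay system: S. cerevisiae DeaD strain BB579 yeast. Medium: CSMM-D restrictive synthetic medium containing dextrose (glucose). Times: 4 h cell preincubation, 48 h compound exposure, 30 °C humidified. Signal: OD615 turbidity measurement. Benchmarks: positive control amphotericin B 10 µg/mL.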
Yeast life ext: yeast lifespan extension | S. cerevisiae growth with nicotinamide, OD615; deaD strain in restrictive glucose medium | inhibition of the nicotinamide effect, % at 10 µM | 130,000 tested, 0.68% active | AID 775;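 active = inhibition above a set limit, placed 3 SD over the median of all compounds, cut at about 26% in these data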
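assay system = DeaD-strain S. cerevisiae | buffer or medium = restrictive glucose medium | reagent = 1.5 mM nicotinamide | compound = 10 µM single point, 0.25% DMSO | incubation = 48 h compound exposure at 30 °C, humidified | signal = OD615 measurement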
A number is an active result; - = inactive; . = no result given.

SMILES	RAM inhibit	INS promoter inh	Insulin prom up	Yeast growth inh	Yeast life ext
COc1ccc(C)cc1S(=O)(=O)N(CC(=O)Nc1cc([N+](=O)[O-])ccc1C)c1ccc(C)c(C)c1	-	.	-	-	-
O=C(CCCN1C(=O)c2ccccc2C1=O)Nc1sc2c(c1C(=O)NCc1ccco1)CCC2	-	-	-	-	-
Cc1cc(Br)ccc1OCC(=O)N(Cc1nc(-c2ccccc2)no1)C(C)C	11	-	-	-	-
CC1(C(=O)NCc2ccc(Cl)c(Cl)c2)Oc2cccnc2NC1=O (stereo not given)	-	-	-	.	.
CCOC(=O)C1CCN(c2c(N3CCCC(C(=O)OCC)C3)c(=O)c2=O)CC1 (stereo not given)	-	.	.	-	-
CC(C)(C)c1ccc(-c2nc(-c3ccncc3)no2)cc1	-	-	.	68	.
CCNC(=S)N1CCC(C(N)=O)CC1	.	.	-	.	.
CC1=C(C#N)C(/C=N/OCc2ccc(Cl)cc2)CC(=O)N1 (stereo not given)	-	83.3	-	.	.
C/C(=N\Nc1ccc(Cl)c(C(=O)O)c1)c1ccc[nH]1	.	.	-	.	.
CCOCC(=O)Nc1c(C(=O)Nc2ccc(OC)cc2OC)oc2ccccc12	11	-	-	-	-
Nc1ccc(C(=O)O)cc1[N+](=O)[O-]	-	.	-	.	.
CN(C)S(=O)(=O)c1ccc(C(=O)OCC(=O)c2ccc(OC(F)F)cc2OC(F)F)cc1	11	-	-	-	-
CCOc1ccc2nc(CN3CCN(Cc4ccsc4)C(CCO)C3)ccc2c1 (stereo not given)	-	.	-	.	.
O=C1N=c2ccccc2=C1c1sc(=S)n(Cc2ccccc2Cl)c1O	.	.	-	.	.
COn1c(SC2CCCCC2)nc2ccccc2c1=O	-	.	-	-	46
CC(C)Sc1nc2c(c(=O)n(C)c(=O)n2C)n1Cc1ccc(Cl)cc1	-	-	-	-	-
O=C(c1ccc(Cl)c(Cl)c1)N1CCC(=O)N(C(COCc2cccc(Cl)c2)Cc2ccccc2)CC1 (stereo not given)	10.4	-	-	-	-
O=C(Cn1c(CO)nc2ccccc21)NC1CCCCCC1	-	-	-	.	.
CCOc1ccc(S(=O)(=O)N2CCCCC2)c2ccccc12	9.4	-	-	-	-
COc1ccc(NC(=O)c2oc3ccccc3c2NC(=O)c2ccco2)c(OC)c1	-	-	-	-	-
O=C(NCC1CCCO1)C1CCN(S(=O)(=O)N2CCCC2)CC1 (stereo not given)	-	.	3.6	-	-
CCCn1c(SCC(=O)NC2CCCCC2)nnc1-c1ccncc1	-	-	3.06	-	-
CC(=O)C1=C(O)CC(c2ccccc2)CC1=NCCc1c(C)[nH]c2ccc(C)cc12 (stereo not given)	-	-	-	-	-
COc1ccc(-c2cc(C(F)(F)F)nc(S(C)(=O)=O)n2)cc1	-	-	-	-	85
C=CCOc1c(Cl)cc(CNc2ccc(N(C)C)cc2)cc1OC	8.4	-	-	-	-
SMILES	RAM inhibit	INS promoter inh	Insulin prom up	Yeast growth inh	Yeast life ext
O=C(COC(=O)c1cccs1)Nc1nc(-c2ccccc2)cs1	-	.	-	-	-
O=c1[nH]c(=O)n(Cc2ccccc2)c2nc(-c3ccc(Oc4ccc(F)cc4)c([N+](=O)[O-])c3)n(CCO)c12	-	74	-	-	-
CC1CC/C(=C\c2ccc3c(c2)OCO3)C(=O)/C1=C/c1ccc2c(c1)OCO2 (stereo not given)	10.0	-	.	-	-
CCOCCCNC(=O)c1cc2c(-c3ccc(Cl)cc3)nn(C)c2s1	9.0	.	-	-	-
Cc1ccc(-c2nc(N)sc2-c2ccccc2)cc1C	-	-	-	78.6	-
CCCS(=O)(=O)N1CCC(C(=O)N2CCCC2)CC1	-	-	-	-	-
O=C(CS(=O)(=O)c1ccccc1)Nc1nc(-c2ccc(F)cc2)cs1	-	75	-	.	.
CCN1C(=O)/C(=C/c2nc3ccccc3c(=O)n2-c2ccc(C)cc2)c2ccccc21	-	.	-	-	-
CCn1cc(C(=O)NCCN(C)CCc2ccccc2)c(=O)c2cc(S(=O)(=O)N(C)C)ccc21	-	-	3.87	-	-
COc1ccc([N+](=O)[O-])cc1NC(=O)c1ccc(CN(c2ccc(C)c(C)c2)S(C)(=O)=O)cc1	9.7	-	-	-	-
Cc1ccccc1C(=O)N1CCN(c2ccc(NC(=O)c3ccco3)cc2Cl)CC1	-	84.6	-	-	-
Cc1cc(Cl)ccc1OC(C)C(=O)Nc1ccccc1N1CCOCC1 (stereo not given)	9.5	.	-	-	-
CNC(=O)c1cc(NC(=O)CCn2nc(-c3ccccc3)c3ccccc3c2=O)ccc1OC	.	.	-	.	.
COc1ccc(CCNC(=O)C2CCN(C(=O)c3ccc([N+](=O)[O-])cc3)CC2)cc1	-	.	-	.	.
Nc1sc(-c2ccccc2)cc1C(=O)O	-	-	-	-	84.0
CCCCC1=C([O-])C2N=CC=CC2=[N+](c2ccccn2)C1=O (stereo not given)	-	-	-	-	-
CCOC(=O)c1sc2ncn(C(C)C(=O)OCC)c(=O)c2c1C (stereo not given)	-	.	-	-	-
O=C1ON=C(c2ccccc2)/C1=C/c1ccco1	-	.	-	.	.
Cc1ccc2[nH]c(=O)c(CN(Cc3ccco3)C(=O)CN3CCCC(C)C3)cc2c1 (stereo not given)	-	.	-	.	.
O=C(CN1C(=O)c2ccccc2C1=O)Nc1sc2c(c1C(=O)NCc1ccco1)CCCC2	-	92.3	-	-	-
C/C(=N\NC(=O)Cc1csc(N2CCOCC2)n1)c1ccc(Cl)c(Cl)c1	-	.	-	.	.
O=C(NCc1cccnc1)c1cc2nc(-c3cccs3)cc(C(F)(F)Cl)n2n1	-	.	-	.	.
CCC(C)/C(C)=N/NC(=O)c1ccc(CSc2nc3ccccc3s2)cc1 (stereo not given)	-	100	-	-	-
COc1ccc(CN(C)CC(=O)Nc2cc(OC)c([N+](=O)[O-])cc2C)c(OC)c1	-	71.4	-	-	-
Nc1c(C(=O)NC2CCCC2)sc2nc(-c3cccs3)ccc12	-	-	3.9	-	-
SMILES	RAM inhibit	INS promoter inh	Insulin prom up	Yeast growth inh	Yeast life ext
COc1ccc(/C=C/C(=O)c2ccoc2)cc1	-	-	.	-	-
CCCOc1ccc(C2/C(=C(\O)c3c(C)[nH]c(C(=O)OC)c3C)C(=O)C(=O)N2CCN(C)C)cc1 (stereo not given)	-	85	.	-	-
Cc1cc(C)c(S(C)(=O)=O)c(N(C)N)n1	-	75.0	-	.	.
Cc1cc(/C=C2/C(=O)NN(c3ccccc3)C2=O)c(C)n1-c1ccc(O)cc1	9.9	-	-	-	-
CC(C)(C)OC(=O)N1CCCN(C(=O)Nc2ccc(C(F)(F)F)cc2)CC1	.	.	-	.	.
C=CCc1c(C)[nH]c2ccc(C)cc2c1=O	-	-	-	-	-
O=C(CN1C(=O)C2C3C=CC(C4CC34)C2C1=O)Oc1ccccc1 (stereo not given)	-	-	-	.	.
CC#CCN1c2ccccc2[C@]23C[C@@H](C(=O)OC)N(C(=O)c4ccco4)C2=NC(C(=O)OC)=C(C(=O)OC)[C@H]13	.	.	-	.	.
CCOc1cc(/C=C/c2cc(C(=O)O)c3ccccc3n2)ccc1OC	-	-	-	-	-
O=C(OCC(=O)c1cccs1)c1ccccc1	-	.	-	-	-
COc1ccccc1CNC(=O)CSc1ccc(-c2cccc([N+](=O)[O-])c2)nn1	-	.	-	.	.
O=C(C1CCC1)N1CCc2cc(S(=O)(=O)NC3CCCC3)ccc21	-	-	-	-	-
COC(=O)c1nn(-c2cccc(C)c2)c2nnc(Cc3ccccc3)c(=O)n12	-	-	-	-	26
CCOC(=O)/C(=N\Nc1ccccc1Cl)N1CCN(C)CC1	-	.	-	-	-
